Measured values taken from ChEMBL document CHEMBL1148092, “Novel Ca(2+)-ATPase inhibitors from the dried root tubers of Polygonum Multiflorum” (J Nat Prod, 1994).
Active and inactive are the calls of the source. The calls are words filed in the database; no cut-off is given here.

Tests used:
Format in all cases: cell-based
Homo sapiens [1] = species: Homo sapiens; test: Inhibition of Ca2+ ATPase activity in human red blood cells at 25 uM by spectrophotometry
Method in brief: (§1)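 Calmodulin-depleted membranes from human packed erythrocytes (2.5 mg/ml) were incubated for 1 h at 37° in 65 mM KCl, 20 mM K-HEPES, 5 mM MgCl2, 50 μM CaCl2 (50.4 μM free Ca2+), 0.1 μM calmodulin and 0.1 mM EGTA. Test agents in DMSO (2.5% final) were added before 2 mM ATP (pH 7.4). Released phosphate was read spectrometrically, Mg2+-ATPase activity was subtracted, and assays were run in duplicate.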

Homo sapiens [2] = species: Homo sapiens; test: Inhibition of Ca2+ ATPase activity in human red blood cells at 1600 uM by spectrophotometry; method in brief: as §1
Homo sapiens [3] = species: Homo sapiens; test: Inhibition of Mg2+ ATPase activity in human red blood cells at 1600 uM by spectrophotometry
Method in brief: (§2)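 Mg2+-ATPase was assayed with calmodulin-depleted human erythrocyte membranes (2.5 mg/ml) at 37° for 1 h, without added CaCl2, in 65 mM KCl, 20 mM K-HEPES, 5 mM MgCl2, 0.1 μM calmodulin and 0.1 mM EGTA. Compounds in DMSO (2.5% final) were added before starting with 2 mM ATP (pH 7.4). Liberated phosphate was measured spectrometrically, in duplicate.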

Homo sapiens [4] = species: Homo sapiens; test: Inhibition of Ca2+ ATPase activity in human red blood cells at 400 uM by spectrophotometry; method in brief: as §1
Homo sapiens [5] = species: Homo sapiens; test: Inhibition of Mg2+ ATPase activity in human red blood cells at 400 uM by spectrophotometry; method in brief: as §2
Homo sapiens [6] = species: Homo sapiens; test: Inhibition of Mg2+ ATPase activity in human red blood cells at 50 uM by spectrophotometry; method in brief: as §2
[7] = Inhibition of Ca2+ ATPase activity in human red blood cells by spectrophotometry; method in brief: as §1
Homo sapiens [8] = species: Homo sapiens; test: Inhibition of Ca2+ ATPase activity in human red blood cells at 200 uM by spectrophotometry; method in brief: as §1
Homo sapiens [9] = species: Homo sapiens; test: Inhibition of Ca2+ ATPase activity in human red blood cells at 100 uM by spectrophotometry; method in brief: as §1
Homo sapiens [10] = species: Homo sapiens; test: Inhibition of Mg2+ ATPase activity in human red blood cells at 200 uM by spectrophotometry; method in brief: as §2
Homo sapiens [11] = species: Homo sapiens; test: Inhibition of Mg2+ ATPase activity in human red blood cells at 800 uM by spectrophotometry; method in brief: as §2
Homo sapiens [12] = species: Homo sapiens; test: Inhibition of Mg2+ ATPase activity in human red blood cells at 25 uM by spectrophotometry; method in brief: as §2
Homo sapiens [13] = species: Homo sapiens; test: Inhibition of Ca2+ ATPase activity in human red blood cells at 800 uM by spectrophotometry; method in brief: as §1
Homo sapiens [14] = species: Homo sapiens; test: Inhibition of Mg2+ ATPase activity in human red blood cells at 100 uM by spectrophotometry; method in brief: as §2
Homo sapiens [15] = species: Homo sapiens; test: Inhibition of Ca2+ ATPase activity in human red blood cells at 50 uM by spectrophotometry; method in brief: as §1

SMILES: OC[C@H]1O[C@@H](Oc2c(O)cc(O)cc2/C=C/c2ccc(O)cc2)[C@H](O)[C@@H](O)[C@@H]1O
- inhibition (Homo sapiens [1]): 8%
- inhibition (Homo sapiens [2]): 98%
- inhibition (Homo sapiens [3]): 75%
- inhibition (Homo sapiens [4]): 70%
- inhibition (Homo sapiens [5]): 56%
- inhibition (Homo sapiens [6]): 25%
- IC50 [7]: 240 µM
- inhibition (Homo sapiens [8]): 44%
- inhibition (Homo sapiens [9]): 15%
- inhibition (Homo sapiens [10]): 41%
- inhibition (Homo sapiens [11]): 62%
- inhibition (Homo sapiens [12]): 14%
- inhibition (Homo sapiens [13]): 95%
- inhibition (Homo sapiens [14]): 28%
- inhibition (Homo sapiens [15]): 8%

SMILES: COc1ccc(/C=C/c2cc(O)cc(O[C@@H]3O[C@H](CO)[C@@H](O)[C@H](O)[C@H]3O)c2)cc1O
- Activity (Homo sapiens [2]): inactive

SMILES: Cc1cc(O)c2c(c1)C(=O)c1cc(O)cc(O)c1C2=O
- Activity (Homo sapiens [2]): inactive

SMILES: Cc1cc(O)c2c(c1)C(=O)c1cccc(O)c1C2=O
- Activity (Homo sapiens [2]): inactive

SMILES: O=C(O)c1cc(O)c2c(c1)C(=O)c1cccc(O)c1C2=O
- Activity (Homo sapiens [2]): inactive

SMILES: OC[C@H]1O[C@@H](Oc2cc(O)cc(O)c2/C=C/c2ccc(O)cc2)[C@H](O)[C@@H](O)[C@@H]1O
- Activity (Homo sapiens [1]): inactive
- Activity (Homo sapiens [6]): inactive
- Activity (Homo sapiens [8]): inactive
- Activity (Homo sapiens [9]): inactive
- Activity (Homo sapiens [10]): inactive
- Activity (Homo sapiens [12]): inactive
- Activity (Homo sapiens [14]): inactive
- Activity (Homo sapiens [15]): inactive

SMILES: CCC/C=C1/OC(=O)C2=C1CC[C@H](O)[C@H]2O (relative stereo)
- inhibition (Homo sapiens [1]): 0%
- inhibition (Homo sapiens [2]): 94%
- inhibition (Homo sapiens [3]): 82%
- inhibition (Homo sapiens [4]): 72%
- inhibition (Homo sapiens [6]): 13%
- IC50 [7]: 260 µM
- inhibition (Homo sapiens [8]): 36%
- inhibition (Homo sapiens [9]): 8%
- inhibition (Homo sapiens [10]): 32%
- inhibition (Homo sapiens [11]): 71%
- inhibition (Homo sapiens [12]): 21%
- inhibition (Homo sapiens [13]): 87%
- inhibition (Homo sapiens [14]): 32%
- inhibition (Homo sapiens [15]): 3%

SMILES: CCC/C=C1/OC(=O)C2=C1CC[C@H](O)[C@@H]2O (relative stereo)
- inhibition (Homo sapiens [1]): 0%
- inhibition (Homo sapiens [4]): 79%
- inhibition (Homo sapiens [5]): 67%
- inhibition (Homo sapiens [6]): 17%
- IC50 [7]: 160 µM
- inhibition (Homo sapiens [8]): 62%
- inhibition (Homo sapiens [9]): 27%
- inhibition (Homo sapiens [10]): 52%
- inhibition (Homo sapiens [11]): 85%
- inhibition (Homo sapiens [12]): 0%
- inhibition (Homo sapiens [13]): 90%
- inhibition (Homo sapiens [14]): 36%
- inhibition (Homo sapiens [15]): 0%
